Published values of several laboratories.
Protocols differ between the studies behind these lines.
PIK3CA: Phosphatidylinositol 4,5-bisphosphate 3-kinase catalytic subunit alpha isoform (PIK3CA, Homo sapiens, UniProt P42336)
PIK3CA E545A: Phosphatidylinositol 4,5-bisphosphate 3-kinase catalytic subunit alpha isoform (PIK3CA, Homo sapiens, UniProt P42336, E545A)
PIK3CA I800L: Phosphatidylinositol 4,5-bisphosphate 3-kinase catalytic subunit alpha isoform (PIK3CA, Homo sapiens, UniProt P42336, I800L)
PIK3CA E542K: Phosphatidylinositol 4,5-bisphosphate 3-kinase catalytic subunit alpha isoform (PIK3CA, Homo sapiens, UniProt P42336, E542K)
PIK3CA H1047L: Phosphatidylinositol 4,5-bisphosphate 3-kinase catalytic subunit alpha isoform (PIK3CA, Homo sapiens, UniProt P42336, H1047L)

CC(C)=CC(=O)CCCC(=O)N1CCN(c2nc(-c3cnc(N)nc3C(F)F)nc(N3CCOCC3)n2)CC1 — kinact (PIK3CA; cell-free assay, TR-FRET): 2.6e-05 s⁻¹
Cc1cnn2ncc(-c3ccnc(N(C)C)n3)c2c1 — remaining binding (PIK3CA E545A; binding; 1 µM): 100%
O=C(Nc1cccnn1)N1CC(C/C=C/c2cncc(Oc3ccc(C(F)(F)F)cn3)n2)C1 — remaining binding (PIK3CA I800L; cell-free assay, competition with immobilised ligand; 1 µM): 91%
C=CC(=O)N1CCC(C(=O)N(C)CCCC(=O)N2CCN(c3nc(-c4cnc(N)nc4C(F)F)nc(N4CCOCC4)n3)CC2)CC1 — kinact/KI (PIK3CA; cell-free assay, TR-FRET): 33600 M⁻¹ s⁻¹
C[C@@H]1CCN(c2nccc(-c3cnn4ncccc34)n2)C1 — remaining binding (PIK3CA E545A; binding; 1 µM): 88%
CC(=O)Oc1ccc(-c2coc3c4c(c(CC=C(C)C)c(OC(C)=O)c3c2=O)OC(C)(C)C=C4)cc1OC(C)=O — remaining activity (PIK3CA E542K; enzyme activity, inhibitor, ADP detection; 10 µM): 46.1%
C/C=C/C(=O)CCCCCC(=O)N1CCN(c2nc(-c3cnc(N)nc3C(F)F)nc(N3CCOCC3)n2)CC1 — kinact (PIK3CA; cell-free assay, TR-FRET): 0.0153 s⁻¹
Cc1ccc(C(=O)Nc2ccc(CN3CCN(C)CC3)c(C(F)(F)F)c2)cc1C#Cc1cnc2cccnn12 — remaining activity (PIK3CA E542K; enzyme activity, inhibitor; 23.5 nM): 96%
CN(C)c1nccc(-c2cnn3ncccc23)n1 — remaining binding (PIK3CA I800L; binding; 1 µM): 96%
C=CC(=O)N(C)CCCCC(=O)N1CCN(c2nc(-c3cnc(N)nc3C(F)F)nc(N3CCOCC3)n2)CC1 — kinact/KI (PIK3CA; cell-free assay, TR-FRET): 20300 M⁻¹ s⁻¹
CN(C)c1ncc(F)c(-c2cnn3ncccc23)n1 — remaining binding (PIK3CA H1047L; binding; 1 µM): 100%
Cc1nc(Cc2cccc(C(F)(F)F)c2)sc1-c1ccc(C(N)=O)nc1 — remaining binding (PIK3CA E545A; cell-free assay, competition with immobilised ligand; 1 µM): 100%
C=CC(=O)NCCCCC(=O)N1CCN(c2nc(-c3cnc(N)nc3C(F)F)nc(N3CCOCC3)n2)CC1 — kinact/KI (PIK3CA; cell-free assay, TR-FRET): 16400 M⁻¹ s⁻¹
O=c1nc(-c2ccccn2)sc2ccccc12 — remaining binding (Phosphatidylinositol 4,5-bisphosphate 3-kinase catalytic subunit alpha isoform (PIK3CA, Homo sapiens, UniProt P42336, M1043I); cell-free assay, competition with immobilised ligand; 1 µM): 100%
F[C@@H]1CCN(c2nccc(-c3cnn4ncccc34)n2)C1 — remaining binding (Phosphatidylinositol 4,5-bisphosphate 3-kinase catalytic subunit alpha isoform (PIK3CA, Homo sapiens, UniProt P42336, H1047Y); binding; 1 µM): 81%
Cn1nc(C(F)(F)F)cc1-c1cnc(N2CCc3cc(S(=O)(=O)Nc4c(F)cc(Cl)cc4F)cc(N4CCCC4=O)c32)nc1 — remaining binding (PIK3CA H1047L; cell-free assay, competition with immobilised ligand; 1 µM): 94%
Nc1ncnc2occ(-c3ccc(NC(=O)Nc4cc(C(F)(F)F)ccc4F)cc3)c12 — remaining signal (Phosphatidylinositol 4,5-bisphosphate 3-kinase catalytic subunit alpha isoform (PIK3CA, Homo sapiens, UniProt P42336, Q546K); cell-free assay, inhibitor; 20 µM): 72%
c1ccc(CNc2nc(N3CCOc4ccccc43)nc3c2CCCC3)cc1 — inhibition (PIK3CA; target engagement in cells, inhibitor, chemoproteomics; 20 mM): 28.5%
CC(C)CCn1c(SCC(=O)Nc2ccccc2C(F)(F)F)nc2nccnc2c1=O — inhibition (PIK3CA; enzyme activity, inhibitor; 10 µM): < 20%
NS(=O)(=O)c1cc(NC(=O)C2(c3ccccc3Cl)CC2)ccc1Oc1cccc(Cl)c1 — remaining binding (PIK3CA I800L; cell-free assay, competition with immobilised ligand; 1 µM): 100%
c1cnn2ncc(-c3ccnc(N4CCC45COC5)n3)c2c1 — remaining binding (PIK3CA I800L; binding; 1 µM): 68%
CCCCNc1ncc2c(-c3ccc(F)cc3)nn(C[C@H]3CC[C@H](N)CC3)c2n1 — inhibition (PIK3CA; target engagement in cells, inhibitor, chemoproteomics; 20 mM): 70.8%
Cc1ccc(C(=O)NCc2ccsc2)cc1C#Cc1cn(C(C)C)c2ncnc(N)c12 — activity vs control (Phosphatidylinositol 4,5-bisphosphate 3-kinase catalytic subunit alpha isoform, with p85 (PIK3CA, Homo sapiens, UniProt P42336, E542K); enzyme activity, inhibitor; 1 µM): 100%
NS(=O)(=O)c1cc(NC(=O)Cc2ccccc2)ccc1Oc1cccc(Cl)c1 — remaining binding (PIK3CA E545A; cell-free assay, competition with immobilised ligand; 1 µM): 69%
N[C@@H]1CCN(c2nccc(-c3cnn4ncccc34)n2)C1 — remaining binding (PIK3CA H1047L; binding; 1 µM): 100%
COc1cc(-c2cn(C3CCc4ccccc4N(CC(F)(F)F)C3=O)nn2)ccc1-n1ccc(C)n1 (stereo not drawn) — remaining binding (PIK3CA E542K; cell-free assay, competition with immobilised ligand; 1 µM): 82%
O=S(=O)(Nc1cc(Sc2ncn[nH]2)c(O)c2ccccc12)c1ccc(-c2ccccc2)cc1 — remaining activity (PIK3CA; enzyme activity, inhibitor; 1 µM): ≥ 75%
